# Target: T1, Triosephosphate isomerase (Oryctolagus cuniculus, UniProt P00939)
# Experiment: Inhibitory concentration against rabbit muscle triose-phosphate isomerase
# Design: species or system Muscle tissue
# T1 sequence (P00939 whole entry): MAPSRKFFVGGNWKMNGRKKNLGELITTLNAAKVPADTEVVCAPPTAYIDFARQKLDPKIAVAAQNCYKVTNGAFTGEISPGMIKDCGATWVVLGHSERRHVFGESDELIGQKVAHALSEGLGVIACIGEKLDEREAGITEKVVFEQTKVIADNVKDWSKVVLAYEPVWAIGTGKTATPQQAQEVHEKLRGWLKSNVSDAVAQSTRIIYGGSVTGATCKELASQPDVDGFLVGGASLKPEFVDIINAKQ
row,SMILES,IC50
1,NNC(=O)CCP(=O)(O)O,27000 µM
2,N/C(CCP(=O)(O)O)=N\O,9600 µM

# Target: not listed separately
# Experiment: Binding affinity against class II fructose-bisphosphate aldolase
row,SMILES,Ki
1,N/C(COP(=O)(O)O)=N/O,2.3 µM
2,O=C(CCP(=O)(O)O)NO,145 µM
3,O=C(COP(=O)(O)O)NO [PHOSPHOGLYCOLOHYDROXAMATE],0.01 µM
4,NNC(=O)COP(=O)(O)O [PHOSPHORIC ACID MONOHYDRAZINOCARBONYLMETHYL ESTER],0.34 µM

# Target: not listed separately
# Experiment: Inhibitory concentration against class II fructose-bisphosphate aldolase
row,SMILES,IC50
1,NNC(=O)CCP(=O)(O)O,3630 µM
2,N/C(CCP(=O)(O)O)=N\O,3420 µM

# Target: T1, Triosephosphate isomerase
# Experiment: Binding affinity against rabbit muscle triose-phosphate isomerase
# Design: species or system Muscle tissue
# Method in brief: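 Rabbit muscle TIM, converting G3P to DHAP, was coupled to a large excess of glycerol-3-phosphate dehydrogenase. NADH consumption was followed at 340 nm. The G3P level was estimated enzymatically with the same coupled system. The cuvette was preincubated 10 min at 25 C, and the reaction was started with G3P (0–250). Inhibitor was tested at 0–30 µM, with inhibition analysed on double-reciprocal plots against 1/[G3P].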
row,SMILES,Ki
1,N/C(COP(=O)(O)O)=N/O,4.5 µM
2,O=C(CCP(=O)(O)O)NO,159 µM
3,O=C(COP(=O)(O)O)NO [PHOSPHOGLYCOLOHYDROXAMATE],3 µM
4,NNC(=O)COP(=O)(O)O [PHOSPHORIC ACID MONOHYDRAZINOCARBONYLMETHYL ESTER],111 µM
